Reference: ChEMBL document CHEMBL1641407, “Imidazo[4,5-d]thiazolo[5,4-b]pyridine based inhibitors of IKK2: synthesis, SAR, PK/PD and activity in a preclinical model of rheumatoid arthritis” (Bioorg Med Chem Lett, 2011)

Tests used:
Blood = experiment: Antiinflammatory activity in human whole blood assessed as inhibition of LPS-induced TNFalpha release treated for 5 mins before LPS challenge measured after 6 hrs by ELISA; type: functional, tissue-based
[1] = Cmax in rat at 2 mg/kg, iv and 10 mg/kg, po; type: ADME, organism-based; details: in vivo
Mus musculus [2] = experiment: Antiinflammatory activity in BALB/c mouse assessed as inhibition of LPS-induced TNFalpha release at 100 mg/kg, po administered for 5 hrs before LPS challenge measured after 6.5 hrs post dose by ELISA; type: functional
How it was run: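 BALB/c female mice, 6–8 weeks old, n = 7–8 per treatment. Compounds given by oral gavage at 30 and 100 mg/kg in PEG400/HCl/Tween80/water; controls received vehicle alone. Five hours later, E. coli O111:B4 LPS 50 µg/kg ip. Serum collected 90 min after LPS, TNF-α measured by ELISA. Drug exposure sampled 6.5 h post-dose. Mean ± standard error.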

[3] = Volume of distribution at steady state in rat at 2 mg/kg, iv and 10 mg/kg, po; type: ADME, organism-based; details: in vivo, read-out: Vdss
Mus musculus [4] = experiment: Total AUC in mouse at 2 mg/kg, iv and 10 mg/kg, po; type: ADME, organism-based; details: in vivo
Rattus norvegicus = experiment: Total AUC in rat at 2 mg/kg, iv and 10 mg/kg, po; type: ADME, organism-based; details: in vivo
[5] = Mean residence time in mouse at 2 mg/kg, iv and 10 mg/kg, po; type: ADME, organism-based; details: in vivo
[6] = target: Death-associated protein kinase 2 (Homo sapiens) (UniProt Q9UIK4); experiment: Residual activity at DAPK2 at 10 uM relative to control
[7] = Cmax in mouse at 2 mg/kg, iv and 10 mg/kg, po; type: ADME, organism-based; details: in vivo
[8] = Clearance in dog at 2 mg/kg, iv; type: ADME, organism-based, Canis lupus familiaris; parameters: dose 2 mg/kg, route intravenous; details: in vivo
How it was run: (§1)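 Dog pharmacokinetics, iv dosing only, in vehicle PEG400:water 80:20.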

[9] = target: T1, Cyclin-G-associated kinase (Homo sapiens) (UniProt O14976); experiment: Residual activity at GAK at 10 uM relative to control
T1 sequence (whole entry): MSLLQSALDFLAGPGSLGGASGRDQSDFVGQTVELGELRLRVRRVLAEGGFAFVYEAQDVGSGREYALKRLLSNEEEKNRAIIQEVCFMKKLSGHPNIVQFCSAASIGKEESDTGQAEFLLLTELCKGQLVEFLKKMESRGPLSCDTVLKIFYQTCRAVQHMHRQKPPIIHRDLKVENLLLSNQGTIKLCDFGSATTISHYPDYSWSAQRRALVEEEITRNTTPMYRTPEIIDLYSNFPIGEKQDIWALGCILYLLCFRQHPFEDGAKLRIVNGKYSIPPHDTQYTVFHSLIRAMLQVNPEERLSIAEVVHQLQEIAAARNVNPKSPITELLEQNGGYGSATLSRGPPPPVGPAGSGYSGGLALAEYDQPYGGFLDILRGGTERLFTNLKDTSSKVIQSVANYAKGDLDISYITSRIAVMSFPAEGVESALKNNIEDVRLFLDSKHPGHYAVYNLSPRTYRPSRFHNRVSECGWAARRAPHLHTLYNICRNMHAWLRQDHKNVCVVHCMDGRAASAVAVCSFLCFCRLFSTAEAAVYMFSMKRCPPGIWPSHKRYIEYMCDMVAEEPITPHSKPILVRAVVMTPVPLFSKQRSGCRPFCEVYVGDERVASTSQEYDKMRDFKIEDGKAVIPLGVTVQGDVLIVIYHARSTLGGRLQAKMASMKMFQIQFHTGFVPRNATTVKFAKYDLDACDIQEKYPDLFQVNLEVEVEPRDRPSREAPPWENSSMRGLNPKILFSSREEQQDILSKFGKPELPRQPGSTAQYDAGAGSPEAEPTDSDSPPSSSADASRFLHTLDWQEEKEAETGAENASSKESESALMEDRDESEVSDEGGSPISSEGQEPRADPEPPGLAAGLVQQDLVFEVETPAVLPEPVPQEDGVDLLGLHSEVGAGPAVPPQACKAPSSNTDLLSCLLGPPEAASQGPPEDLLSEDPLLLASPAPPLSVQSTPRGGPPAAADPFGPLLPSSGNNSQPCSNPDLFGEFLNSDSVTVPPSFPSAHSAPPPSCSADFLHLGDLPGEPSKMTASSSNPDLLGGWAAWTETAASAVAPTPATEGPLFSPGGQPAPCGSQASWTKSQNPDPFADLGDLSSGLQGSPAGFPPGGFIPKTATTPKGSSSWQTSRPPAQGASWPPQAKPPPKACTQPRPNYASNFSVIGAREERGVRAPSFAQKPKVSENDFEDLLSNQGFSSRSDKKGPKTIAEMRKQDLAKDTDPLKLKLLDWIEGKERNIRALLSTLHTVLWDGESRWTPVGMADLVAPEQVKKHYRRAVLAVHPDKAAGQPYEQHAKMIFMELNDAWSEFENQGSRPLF

[10] = Volume of distribution at steady state in dog at 2 mg/kg, iv; type: ADME, organism-based, Canis lupus familiaris; parameters: dose 2 mg/kg, route intravenous; details: in vivo, read-out: Vdss; how it was run: as §1
Canis familiaris = experiment: Total AUC in dog at 2 mg/kg, iv; type: ADME, organism-based, Canis lupus familiaris; parameters: time AUCmax, dose 2 mg/kg, route intravenous; details: in vivo
How it was run: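 Dogs received the compound intravenously only, in PEG400:water 80:20. Total plasma exposure (AUC_tot) is reported in nM h.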

[11] = Clearance in rat at 2 mg/kg, iv and 10 mg/kg, po; type: ADME, organism-based; details: in vivo
[12] = Half life in mouse at 2 mg/kg, iv and 10 mg/kg, po; type: ADME, organism-based; details: in vivo

Chain of Death-associated protein kinase 2 (Homo sapiens) (Q9UIK4 whole entry, looked up): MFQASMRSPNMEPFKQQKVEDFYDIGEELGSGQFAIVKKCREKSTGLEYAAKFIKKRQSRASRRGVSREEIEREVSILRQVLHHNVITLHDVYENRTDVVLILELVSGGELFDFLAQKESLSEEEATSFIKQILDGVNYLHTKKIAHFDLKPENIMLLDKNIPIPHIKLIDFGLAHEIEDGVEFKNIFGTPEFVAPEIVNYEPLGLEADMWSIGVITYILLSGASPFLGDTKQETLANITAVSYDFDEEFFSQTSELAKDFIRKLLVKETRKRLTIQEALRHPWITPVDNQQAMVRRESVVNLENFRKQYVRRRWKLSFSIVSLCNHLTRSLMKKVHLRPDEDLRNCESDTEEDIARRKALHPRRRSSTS

- IC50 (Blood): 2000 nM
- Cmax [1]: 1650 nM
- Vd [3]: 2.3 L/kg
- AUC (Mus musculus [4]): 3000 nM
- AUC (Rattus norvegicus): 4.63 µM
- MRT [5]: 2.9 h
- Cmax [7]: 1330 nM
- clearance [8]: 43 mL/min/kg
- residual activity [9]: < 10%
- Vd [10]: 3.1 L/kg
- AUC (Canis familiaris): 1980 nM
- clearance [11]: 63 mL/min/kg
- half-life [12]: 1.9 h
Structure (SMILES): CCNc1nc2sc(-c3cccc([C@H](C)NC(C)=O)c3)nc2c2c1ncn2C
- inhibition in vivo at 100 mg/kg (Mus musculus [2]): 75%
- residual activity [6]: < 10%
